# According to ChEMBL document CHEMBL4765240, “Design, Synthesis, and Immunological Evaluation of a Multicomponent Construct Based on a Glycotripeptoid Core Comprising B and T Cell Epitopes and a Toll-like Receptor 7 Agonist That Elicits Potent Immune Responses” (J Med Chem, 2018):
# Activity calls are given as the source filed them. The rule behind the calls is not given here. Numbered stars: 1 amine (or outer) side, 2 acyl side, 3 side chain; on linkers, the order of the positions; unused ones are H or OH. Square brackets hold non-standard residues; d marks the D form. Peptide text beside a SMILES is read from it. * marks the point of attachment. X4 = O=C(CCN(CCCO[C@H]1O[C@H](CO)[C@@H](O)[C@H](O)[C@@H]1O)[*:1])[*:2]; X3 = COCCOc1nc(N)c2[nH]c(=O)n(Cc3ccc(C(=O)*)cc3)c2n1; X2 = O=C(CCCCCn1cc(CN[*:1])nn1)[*:2]; Ahx = NCCCCCC(=O)O
# Key:
# Mus musculus [1] = species on record: Mus musculus; experiment: Adjuvanted-antitumor vaccine activity in C57BL/6 mouse assessed as induction of OT2-T cell mediated IFNgamma production in lymph node at 1 ug/ml, ID incubated for 5 days by anti-IFNgamma staining based flow cytometry; assay type: functional, organism-based; conditions: dose 1.0 µg/ml, time 5.0 day
# CD4+ve Th = experiment: Cytotoxicity against OT2 mouse CD4-positive T cells xenografted in C57BL/6 mouse assessed as reduction in cell viability in splenocytes by flow cytometry analysis; assay type: cell-based; conditions: in vivo
# Mus musculus [2] = experiment: Adjuvanted-antitumor vaccine activity in C57BL/6 mouse assessed as fold increase in OT-2 T cells in spleen at 11.7 nmol, ID coadministered with OT2-derived CD4+ T cell after 5 days […]; assay type: functional; conditions: for fold change (FC): time 5 day
# How it was run: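 2 × 10⁵ OT-II CD4⁺ T cells (from OT-II Rag2 TCR-transgenic knockout mice) transferred into C57BL/6 mice (6−10 weeks, n = 3 per group), then intradermal immunization with 11.7 nmol per mouse. Spleen collected after 5 days; OT-II cells counted by flow cytometry with anti-CD4, anti-Vα2 and anti-Vβ5.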
# Mus musculus [3] = species on record: Mus musculus; experiment: Immuno-adjuvant activity in immunized-C57BL/6 mouse assessed as antibody recognition in sera against Tn3G7K at 11 .7 nmol, ID at day 1 and day 20 and measured post second dose on day 27; assay type: functional, organism-based
# How it was run: (§1)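 C57BL/6 mice, n = 3 per group, received 11.7 nmol intradermally on days 1 and 20, and sera were taken on day 27. ELISA plates were coated at 1 μg/mL with the peptoid or the biotinylated Tn3G7K, the latter on streptavidin plates for 1 h at 37 °C. Serially diluted sera were detected with anti-mouse IgG-HRP and OPD, read at 492 nm. Log10 titer is the dilution giving twice the absorbance of 1/100 naive serum.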
# Mus musculus [4] = species on record: Mus musculus; experiment: Immuno-adjuvant activity in immunized-C57BL/6 mouse assessed as antibody recognition in sera against 21 at 11 .7 nmol, ID at day 1 and day 20 and measured post second dose on day 27; assay type: functional, organism-based; how it was run: as §1
# Bone marrow cell [5] = experiment: Adjuvanted-antitumor vaccine activity in C57BL/6 mouse bone marrow derived cells assessed as induction of IL-6 production at 10^-4 to 10^1 ug/ml incubated for 48 hrs by ELISA; assay type: functional, cell-based; conditions: dose 0.0001-10 µg/ml
# How it was run: (§2)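 BMDCs from C57BL/6 bone marrow grown 6 days in 2-ME/10% FCS RPMI with GM-CSF-containing supernatant, about 60−70% CD11c⁺CD11b⁺. 10⁵ cells incubated at 37 °C for 48 h with increasing compound concentrations. IL-12p40 and IL-6 measured in supernatants by ELISA.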
# Mus musculus [6] = species on record: Mus musculus; experiment: Immuno-adjuvant activity in immunized-C57BL/6 mouse assessed as antibody recognition in sera against 22 at 11 .7 nmol, ID at day 1 and day 20 and measured post second dose on day 27; assay type: functional, organism-based; how it was run: as §1
# Bone marrow cell [7] = experiment: Adjuvanted-antitumor vaccine activity in C57BL/6 mouse bone marrow derived cells assessed as induction of T cell activation at 10^-4 to 10^1 ug/ml incubated for 3 days in presence of mouse OT2-derived CD4+ T cell by ELISA; conditions: dose 1.0 µg/ml, time 72.0 hrs
# Mus musculus [8] = species on record: Mus musculus; experiment: Adjuvanted-antitumor vaccine activity in C57BL/6 mouse assessed as induction of OT2-T cell mediated IFNgamma production in lymph node at 11.7 nmol, ID incubated for 5 days by anti-IFNgamma staining based flow cytometry; assay type: functional, organism-based; conditions: time 5.0 day
# How it was run: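 Lymph node cells taken at day 5, 5 × 10⁵ per well, restimulated 2 h at 37 °C with 50 μg/mL OVA 323−339 plus GolgiPlug. Fixed, permeabilized, stained with anti-CD4, anti-CD3 and anti-IFNγ; flow cytometry.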
# Mus musculus [9] = species on record: Mus musculus; experiment: Adjuvanted-antitumor vaccine activity in C57BL/6 mouse assessed as induction of OT2-T cell mediated IFNgamma production in splenocytes at 11.7 nmol, ID followed by stimulation with OVA(323 to 339) peptide after 48 hrs by ELISA; assay type: functional, organism-based
# How it was run: (§3)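 OT-II CD4⁺ T cells (2 × 10⁵) transferred into C57BL/6 mice (n = 3 per group), then 11.7 nmol per mouse given intradermally. Splenocytes harvested at day 5, cultured at 5 × 10⁵ per well with or without OVA 323−339 (1 μg/mL) at 37 °C for 48 h. IFN-γ and IL-5 measured in supernatants by ELISA.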
# Mus musculus [10] = species on record: Mus musculus; experiment: Adjuvanted-antitumor vaccine activity in C57BL/6 mouse assessed as induction of OT2-T cell mediated IL-5 production in splenocytes at 11.7 nmol, ID followed by stimulation with OVA(323 to 339) peptide incubated for 48 hrs by ELISA; assay type: functional, organism-based; how it was run: as §3
# Bone marrow cell [11] = experiment: Adjuvanted-antitumor vaccine activity in C57BL/6 mouse bone marrow derived cells assessed as induction of IL-12 production at 10^-4 to 10^1 ug/ml incubated for 48 hrs by ELISA; assay type: functional, cell-based; conditions: dose 0.0001-10 µg/ml; how it was run: as §2
# Mus musculus [12] = species on record: Mus musculus; experiment: Immuno-adjuvant activity in C57BL/6 mouse assessed as antibody response to (2R,8R,11S,14R,20R)-14-(2-amino-2-oxoethyl)-20-((2S,5R,8S,11R,14S,17R,20S,23R,26S)-5,14-bis((1H-imidazol-5-yl)methyl)-36-(4-(22-(4-((6-amino-2-(2-methoxyethoxy)-8-oxo-7H-purin-9(8H)-yl)methyl)phenyl)-3,7,11,15,22-pentaoxo-6-(3-((2S,3S,4S,5S,6R)-3,4,5-trihydroxy-6-(hydroxymethyl)tetrahydro-2H-pyran-2-yloxy)propyl)-10,14-bis(3-((2S,3S,4S,5S,6S)-3,4,5-trihydroxy-6-(hydroxymethyl)tetrahydro-2H-pyran-2-yloxy)propyl)-2,6,10,14,21-pentaazadocosyl)-1H-1,2,3-triazol-1-yl)-23-(3-amino-3-oxopropyl)-29-sec-butyl-26-(hydroxymethyl)-17-isopropyl-2,8,11,20-tetramethyl-4,7,10,13,16,19,22,25,28,31-decaoxo-3,6,9,12,15,18,21,24,27,30-decaazahexatriacontanamido)-17-sec-butyl-11-(2-carboxyethyl)-2-(3-guanidinopropyl)-8-methyl-4,7,10,13,16,19-hexaoxo-3,6,9,12,15,18-hexaazatricosane-1,23-dioic acid by measuring serum IgG levels at 11 .7 nmol, ID at day 0 and day 21 and measured post second dose; assay type: functional, organism-based
# How it was run: (§4)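 Female C57BL/6 mice, 6 weeks old, were immunized intradermally with 11.7 nmol on days 0 and 21, and sera were taken on day 28. IgG was measured by ELISA on plates coated at 1 μg/mL, with the biotinylated Tn peptide captured on streptavidin plates for 1 h at 37 °C. Serum dilution series were detected with anti-mouse IgG-HRP and OPD/H2O2, read at 492 nm. Titer is the log10 of the highest dilution giving twice the absorbance of naive serum at 1/100, reported as mean SD.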
# Mus musculus [13] = species on record: Mus musculus; experiment: Immuno-adjuvant activity in C57BL/6 mouse assessed as antibody response to OVA peptide by measuring serum IgG levels at 11 .7 nmol, ID at day 0 and day 21 and measured post second dose; assay type: functional, organism-based; conditions: time 21.0 day
# Mus musculus [14] = species on record: Mus musculus; experiment: Immuno-adjuvant activity in C57BL/6 mouse assessed as antibody response to Tn3G7K by measuring serum IgG levels at 11 .7 nmol, ID at day 0 and day 21 and measured post second dose; assay type: functional, organism-based; conditions: time 21.0 day; how it was run: as §4
Structure (SMILES),Activity (Mus musculus [1]),Activity (CD4+ve Th),Activity (Mus musculus [2]; time 5.0 day),Activity (Mus musculus [3]),Activity (Mus musculus [4]),Activity (Bone marrow cell [5]),Activity (Mus musculus [6]),Activity (Bone marrow cell [7]),fold change (FC) (Mus musculus [2]),Activity (Mus musculus [8]),Activity (Mus musculus [9]),Activity (Mus musculus [10]),Activity (Bone marrow cell [11]),Activity (Mus musculus [12]),Activity (Mus musculus [13]),Activity (Mus musculus [14])
CC[C@H](C)[C@H](N)C(=O)N[C@@H](CO)C(=O)N[C@@H](CCC(N)=O)C(=O)N[C@@H](C)C(=O)N[C@H](C(=O)N[C@@H](Cc1cnc[nH]1)C(=O)N[C@@H](C)C(=O)N[C@@H](C)C(=O)N[C@@H](Cc1cnc[nH]1)C(=O)N[C@@H](C)C(=O)N[C@@H](CCC(=O)O)C(=O)N[C@H](C(=O)N[C@@H](CC(N)=O)C(=O)N[C@@H](CCC(=O)O)C(=O)N[C@@H](C)C(=O)NCC(=O)N[C@@H](CCCNC(=N)N)C(=O)O)[C@@H](C)CC)C(C)C [ovalbumin peptide] (H-ISQAVHAAHAEINEAGR-OH),inactive,Non-Toxic,inactive,,,,,,,,,,,,,
CC[C@H](C)[C@H](NC(=O)CCCCCn1cc(CNC(=O)CCN(CCCO[C@H]2O[C@H](CO)[C@@H](O)[C@H](O)[C@@H]2O)C(=O)CCN(CCCO[C@H]2O[C@H](CO)[C@@H](O)[C@H](O)[C@@H]2O)C(=O)CCN(CCCO[C@H]2O[C@H](CO)[C@@H](O)[C@H](O)[C@@H]2O)C(=O)CCCCCNC(=O)c2ccc(Cn3c(=O)[nH]c4c(N)nc(OCCOC)nc43)cc2)nn1)C(=O)N[C@@H](CO)C(=O)N[C@@H](CCC(N)=O)C(=O)N[C@@H](C)C(=O)N[C@H](C(=O)N[C@@H](Cc1cnc[nH]1)C(=O)N[C@@H](C)C(=O)N[C@@H](C)C(=O)N[C@@H](Cc1cnc[nH]1)C(=O)N[C@@H](C)C(=O)N[C@@H](CCC(=O)O)C(=O)N[C@H](C(=O)N[C@@H](CC(N)=O)C(=O)N[C@@H](CCC(=O)O)C(=O)N[C@@H](C)C(=O)NCC(=O)N[C@@H](CCCNC(=N)N)C(=O)O)[C@@H](C)CC)C(C)C ({X3-Ahx}-[X4][X4][X4][X2]ISQAVHAAHAEINEAGR-OH),,,,inactive,Active,Active,Active,Active,30,Active,Active,inactive,Active,,,
CC[C@H](C)[C@H](NC(=O)CCCCCn1cc(CNC(=O)CCN(CCCO[C@H]2O[C@H](CO)[C@H](O)[C@H](O)[C@H]2NC(C)=O)C(=O)CCN(CCCO[C@H]2O[C@H](CO)[C@H](O)[C@H](O)[C@H]2NC(C)=O)C(=O)CCN(CCCO[C@H]2O[C@H](CO)[C@H](O)[C@H](O)[C@H]2NC(C)=O)C(=O)CCCCCNC(=O)c2ccc(Cn3c(=O)[nH]c4c(N)nc(OCCOC)nc43)cc2)nn1)C(=O)N[C@@H](CO)C(=O)N[C@@H](CCC(N)=O)C(=O)N[C@@H](C)C(=O)N[C@H](C(=O)N[C@@H](Cc1cnc[nH]1)C(=O)N[C@@H](C)C(=O)N[C@@H](C)C(=O)N[C@@H](Cc1cnc[nH]1)C(=O)N[C@@H](C)C(=O)N[C@@H](CCC(=O)O)C(=O)N[C@H](C(=O)N[C@@H](CC(N)=O)C(=O)N[C@@H](CCC(=O)O)C(=O)N[C@@H](C)C(=O)NCC(=O)N[C@@H](CCCNC(=N)N)C(=O)O)[C@@H](C)CC)C(C)C (HELM PEPTIDE1{[COCCOc1nc(N)c2[nH]c(=O)n(Cc3ccc(C(=O)NCCCCCC(=O)N(CCCO[C@H]4O[C@H](CO)[C@H](O)[C@H](O)[C@H]4NC(C)=O)CCC(=O)N(CCCO[C@H]4O[C@H](CO)[C@H](O)[C@H](O)[C@H]4NC(C)=O)CCC(=O)N(CCCO[C@H]4O[C@H](CO)[C@H](O)[C@H](O)[C@H]4NC(C)=O)CCC(=O)[*:2])cc3)c2n1].[O=C(CCCCCn1cc(CN[*:1])nn1)[*:2]].I.S.Q.A.V.H.A.A.H.A.E.I.N.E.A.G.R}$$$$V2.0),,,,inactive,Active,Active,Active,Active,30,Active,Active,inactive,Active,Active,inactive,inactive
COCCOc1nc(N)c2[nH]c(=O)n(Cc3ccc(C(=O)O)cc3)c2n1,,,,,,inactive,,,,,,,inactive,,,
CC(=O)N[C@H]1[C@@H](OCCCNCCC(=O)N(CCCO[C@H]2O[C@H](CO)[C@H](O)[C@H](O)[C@H]2NC(C)=O)CCC(=O)N(CCCO[C@H]2O[C@H](CO)[C@H](O)[C@H](O)[C@H]2NC(C)=O)CCC(=O)OC(C)(C)C)O[C@H](CO)[C@H](O)[C@@H]1O,,,,,,inactive,,,,,,,inactive,,,
COCCOc1nc(N)c2[nH]c(=O)n(Cc3ccc(C(=O)NCCCCCC(=O)N(CCCO[C@H]4O[C@H](CO)[C@H](O)[C@H](O)[C@H]4NC(C)=O)CCC(=O)N(CCCO[C@H]4O[C@H](CO)[C@H](O)[C@H](O)[C@H]4NC(C)=O)CCC(=O)N(CCCO[C@H]4O[C@H](CO)[C@H](O)[C@H](O)[C@H]4NC(C)=O)CCC(=O)OC(C)(C)C)cc3)c2n1,inactive,,,,,Active,,,,,,,Active,,inactive,inactive
